Compounds with a hit are over-represented: about 1.8% of the library has one in this group of screens.
CHRM4 PAM = potentiates acetylcholine response at human M4 receptor | CHO-K1 hM4/Gqi5, Fluo-8 calcium fluorescence, ACh EC20; 0% = ACh EC20, 100% = maximal ACh | activation, % at 3 µM | hit rate 0.4% among 360,000;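 active = activation above its plate's cutoff, the mean activation of sample wells plus 3 SD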
Target sequence (P08173 whole entry, looked up): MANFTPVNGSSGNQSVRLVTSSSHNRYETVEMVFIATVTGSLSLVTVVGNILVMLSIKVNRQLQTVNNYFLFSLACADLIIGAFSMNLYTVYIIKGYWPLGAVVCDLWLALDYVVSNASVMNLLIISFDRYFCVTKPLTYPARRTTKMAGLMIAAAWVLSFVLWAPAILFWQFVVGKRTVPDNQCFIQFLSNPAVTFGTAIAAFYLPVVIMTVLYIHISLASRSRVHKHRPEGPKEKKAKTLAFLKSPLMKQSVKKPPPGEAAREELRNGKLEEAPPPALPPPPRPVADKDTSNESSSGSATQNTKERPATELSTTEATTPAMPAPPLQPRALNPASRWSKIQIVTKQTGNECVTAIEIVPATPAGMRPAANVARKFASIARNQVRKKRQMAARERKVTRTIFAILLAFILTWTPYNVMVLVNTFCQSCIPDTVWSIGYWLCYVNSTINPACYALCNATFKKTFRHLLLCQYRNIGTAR
CHRM4 agonist = CHRM4 agonism in calcium assay; CHO-K1 hM4/Gqi5, Fluo-8 calcium fluorescence; vehicle 0%, full acetylcholine response 100%; activation, % at 3 µM; hit rate 0.14% among 360,000; AID 624127;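 active = activation above the run mean over all test wells plus 3 SD, cut at about 32% in these data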;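 note: peak over basal fluorescence ratio per well then scaled between controls; 0% = DMSO wells and 100% = acetylcholine at EC100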
M5 PAM = CHRM5 positive allosteric modulation; P08912; CHO-K1 hM5, Fluo-8 calcium, ACh EC20 PAM; 0% = ACh EC20, 100% = ACh EC100; activation, % at 3 µM; hit rate 0.3% among 360,000;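 active = activation above the run cutoff, the mean activation of all test compounds plus 3 SD, cut at about 18% in these data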
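Test system: CHO-K1 hM5 cells / Doses: single-point, 3 µM nominal / Times: Post-acetylcholine fluorescence recording 140 s / Technique: Fluo-8 calcium fluorescence / Measure: Max/basal fluorescence ratio as % of EC20–EC100 ACh window / Benchmarks: low control EC20 acetylcholine (0%), high control EC100 acetylcholine (100%) / Replicates: one well per compound, no replicates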
M4 antag = antagonists of human muscarinic M4 receptor (CHRM4); P08173; CHO-hM4 cells, ACh EC80, Fluo-8 calcium fluorescence; inhibition, % at 3 µM; hit rate 0.73% among 360,000; AID 624125;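 active = inhibition above its plate's cutoff, the mean inhibition of sample wells plus 3 SD, cut at about 27% in these data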;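 note: 0% = acetylcholine EC80 with DMSO and 100% = DMSO without agonist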
M5 ag = agonists of human muscarinic M5 receptor (CHRM5); CHO-K1 hM5 cells, Fluo-8 calcium fluorescence; 0% DMSO wells, 100% maximal acetylcholine response; activation, % at 3 µM; hit rate 0.19% among 360,000; AID 624037;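 active = activation above the run's mean over test compounds plus 3 SD, cut at about 23% in these data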;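 note: signal is peak over basal fluorescence ratio across the kinetic read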
CHRM5 antagonist = blocks acetylcholine activation of human M5 receptor. P08912. CHO-hM5 cells, Fluo-8 calcium fluorescence, ACh EC80. inhibition, % at 3 µM. hit rate 0.59% among 360,000. AID 624040;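 active = inhibition above a per-plate cutoff, the mean of that plate's test compounds plus 3 SD, cut at about 27% in these data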;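 note: 0% = acetylcholine EC80 with DMSO and 100% = DMSO without agonist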
* = called active by the depositor.

SMILES	CHRM4 PAM	CHRM4 agonist	M5 PAM	M4 antag	M5 ag	CHRM5 antagonist
CCc1nc2ccc(C(=O)N3CCN(C(=O)c4ccco4)CC3)cn2c1N(CC)Cc1cccc(Br)c1	-6.7	3.8	-8.9	-15.4	-3.4	2.6
CCN(CC)S(=O)(=O)c1cc(NC(=O)c2ccc(-n3cncn3)c([N+](=O)[O-])c2)ccc1C	-7.2	25.6	-8.1	-1.7	0.0	10.5
c1ccc(CN2CCC(Nc3ncnc4sccc34)CC2)cc1	0.9	0.3	-0.6	2.4	-0.9	11.6
COC1=CCC2([N+](=O)[O-])CN(CCO)CC1([N+](=O)[O-])C2 (centres undefined)	16.6	2.7	19.0*	-2.3	10.3	9.4
Cc1ccc(C2CC(c3ccccc3)=NN2C(=S)Nc2ccccc2)o1 (centres undefined)	-10.8	7.4	2.0	38.9*	3.6	-2.1
Cc1ccc([N+](=O)[O-])c(OCCCN2CCC(Cc3ccccc3)CC2)c1	-18.5	39.4*	-18.1	14.7	8.1	22.0
CC(=O)NCCC(=O)Nc1nc(-c2c[nH]c3ccccc23)cs1	15.8*	1.1	1.4	-20.1	-1.2	-6.3
CCN(CC)CCC(O)(c1ccc2c(c1)OCO2)c1cc(OC)c(OC)c(OC)c1 (centres undefined)	2.2	1.0	-11.1	5.9	-7.0	13.3
O=C(NNC(=O)c1ccc(Oc2ccc(C3SCCS3)cc2)o1)c1ccc(Cl)cc1	-33.9	17.8	-22.8	27.4*	2.4	16.8
C/C(=N\Nc1ncnc2sc(C)c(C)c12)c1ccccn1	5.0	2.2	22.0*	-17.2	-0.9	-21.8
CCNC(=S)Nc1ccc2c(c1)c(=O)n(C)n2-c1ccc(C(C)(C)C)cc1	-4.8	0.5	-2.9	-0.6	-4.9	12.6
N#CC1=C(N)OC(c2ccccc2)=C(C#N)C1c1ccc2c(c1)OCO2 (centres undefined)	4.2	2.5	-12.9	4.4	1.9	6.1
OC(CNCCN1CCNCC1)Cc1ccccc1 (centres undefined)	4.0	0.3	10.4	-2.9	-3.5	-1.3
CCN1CCc2c(sc(NC(=O)c3ccc(S(=O)(=O)N(C)CC4CCCO4)cc3)c2C(N)=O)C1 (centres undefined)	-2.4	1.1	-2.2	0.6	-4.1	5.5
FC(F)c1nnc2ccc(Cl)nn12	10.5	0.9	-1.3	-6.2	-0.5	11.0
COc1ccc(CCC(=O)OCC(=O)N(CC(C)C)c2c(N)n(Cc3ccccc3)c(=O)[nH]c2=O)cc1	6.9	1.4	6.4	-4.4	3.3	-7.5
Cc1sc2ncnc(N3CCN(S(=O)(=O)c4ccc(C(C)(C)C)cc4)CC3)c2c1C	5.7	1.9	-3.1	-5.6	1.9	11.9
CC1CCN(CC(=O)Nc2ccccc2-c2ccccc2)CC1	-12.7	-2.4	-24.3	27.2*	-6.2	9.3
COc1ccc(-c2csc(N(CCCN3CCOCC3)C(=O)c3ccco3)n2)cc1	-9.6	16.4	-11.6	35.7*	-2.4	18.2
COc1ccc(/C=C(\NC(=O)c2ccc(C)cc2)C(=O)Nc2c(C)n(C)n(-c3ccccc3)c2=O)cc1	-5.9	-0.5	-1.3	2.7	0.5	3.0
CCOC(=O)N1CCN(CC(=O)Nc2ccccc2C(=O)Nc2ccccc2)CC1	0.7	4.2	-2.4	-2.8	4.6	7.4
COc1ccc(C2=NS(=O)(=O)N(C)C(C(=O)N3CCOCC3)=C2)cc1	-8.1	4.8	-5.7	0.2	2.8	6.5
Cc1oc(S(=O)(=O)N2CCCCC2)cc1NC(=O)Nc1ccc(Cl)cc1	-23.7	22.1	-28.1	0.6	8.7	31.7*
CCCNC(=O)c1ccc(N2CCC3(CC2)CC(c2cccc(Br)c2)=NO3)c([N+](=O)[O-])c1	-7.7	11.4	-26.3	33.2*	1.8	17.5
CCN(CC)c1ccc2cc(C(=O)c3cccs3)c(=O)oc2c1	-19.1	64.8*	-24.4	33.3*	51.9*	38.8*
CCOC(=O)[C@]12CCC=C1N(CCC1=CCCCC1)C(=O)[C@H](CC(=O)NCc1cccc3ccccc13)C2	14.4	0.9	1.6	-7.8	-1.5	-2.7
Cc1c(C)c2ccc(OCC(=O)NCCCN3CCCC3=O)cc2oc1=O	3.4	2.9	2.4	6.7	-0.6	-0.6
